In ChEMBL document CHEMBL4138168, “Design and synthesis of novel thiobarbituric acid derivatives targeting both wild-type and BRAF-mutated melanoma cells” (Eur J Med Chem, 2018):
Active and inactive are the calls of the source. The rule behind the calls is not given here.

How the values were obtained:
[1] = system: CHL-1; experiment: Induction of apoptosis in human CHL-1 cells harboring wild type BRAF assessed as increase in phosphorylated Bcl-2 level at 5 to 25 uM after 24 hrs by Western blot analysis; assay type: functional, cell-based
Procedure, shortened: (§1)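 2 × 10^6 cells treated with the indicated concentrations for 24 h. Whole-cell lysates run on SDS-PAGE, transferred to PVDF, probed with antibodies against apoptosis/survival proteins, and detected by enhanced chemiluminescence.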

[2] = system: UACC-903; experiment: Induction of apoptosis in human UACC-903 cells harboring BRAF mutant assessed as apoptotic dead cells level at 25 uM after 24 hrs by AAD dye containing caspase 3/7 activity assay (reference value: 3%); assay type: functional
[3] = system: UACC-903; experiment: Induction of apoptosis in human UACC-903 cells harboring BRAF mutant assessed as viable cells at 25 uM after 24 hrs by Annexin V/7-AAD staining-based assay (reference value: 95.64%); assay type: functional; conditions: UACC-903, 24 h, read-out: Activity
[4] = Cytotoxicity against human MCF10A cells assessed as cell viability at 25 uM after 48 hrs by MTT assay relative to control; assay type: cell-based, MCF-10A; conditions: read-out: Activity
Procedure, shortened: (§2)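 MTT viability at a single 25 μM dose, 48 h, 3,000 cells/well. MCF10A normal breast epithelial cells were kept in MEGM mammary epithelial medium; the cancer lines were in DMEM with 10% FBS, 37 °C. OD at 570 nm with 630 nm background, expressed relative to control.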

[5] = system: CHL-1; experiment: Induction of apoptosis in human CHL-1 cells harboring wild type BRAF assessed as […] in cleaved PARP level at 5 to 25 uM after 24 hrs by Western blot analysis; assay type: functional, cell-based; procedure, shortened: as §1
[6] = system: UACC-903; experiment: Induction of apoptosis in human UACC-903 cells harboring BRAF mutant assessed as early apoptotic cells at 5 uM after 24 hrs by Annexin V/7-AAD staining-based assay (reference value: 2.68%); assay type: functional
[7] = Selectivity ratio of cytotoxicity against human MCF10A cells to IC50 for human UACC-903 cells harboring BRAF mutant; assay type: toxicity, cell-based; conditions: MCF10A cells versus UACC-903 cells harboring BRAF mutant
[8] = system: UACC-903; experiment: Induction of apoptosis in human UACC-903 cells harboring BRAF mutant assessed as apoptotic cells level at 25 uM after 24 hrs by AAD dye containing caspase 3/7 activity assay (reference value: 6.88%); assay type: functional
[9] = system: UACC-903; experiment: Induction of apoptosis in human UACC-903 cells harboring BRAF mutant assessed as increase in phosphorylated Bcl-2 level at 5 to 25 uM after 24 hrs by Western blot analysis; assay type: functional, cell-based; procedure, shortened: as §1
[10] = Selectivity ratio of cytotoxicity against human MCF10A cells to cytotoxicity against human MCF7 cells; assay type: toxicity, cell-based; conditions: MCF10A cells versus MCF7 cells
[11] = system: CHL-1; experiment: Induction of apoptosis in human CHL-1 cells harboring wild type BRAF assessed as decrease in survivin level at 5 to 25 uM after 24 hrs by Western blot analysis; assay type: functional, cell-based; procedure, shortened: as §1
[12] = system: UACC-903; experiment: Induction of apoptosis in human UACC-903 cells harboring BRAF mutant assessed as dead cells level at 5 uM after 24 hrs by AAD dye containing caspase 3/7 activity assay (reference value: 0.06%); assay type: functional
[13] = system: MDA-MB-231; experiment: Cytotoxicity against human MDA-MB-231 cells assessed as cell viability at 25 uM after 48 hrs by MTT assay relative to control; assay type: functional; conditions: MDA-MB-231, 48 h, read-out: Activity; procedure, shortened: as §2
[14] = system: CHL-1; experiment: Antiproliferative activity against human CHL-1 cells harboring wild type BRAF after 48 hrs by MTT assay; assay type: functional, cell-based; conditions: CHL-1, 48 h
Procedure, shortened: (§3)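 3,000 cells per well, grown at 37 °C (DMEM with 10% FBS and penicillin/streptomycin; HCT116 in McCoy's 5A). Cells exposed in triplicate to 0.5–25 μM compound for 48 h. MTT (5 mg/mL PBS stock) added for 3 h, formazan dissolved in DMSO, OD read at 570 nm minus 630 nm background. IC50 from non-linear regression of two independent experiments.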

[15] = system: UACC-903; experiment: Induction of apoptosis in human UACC-903 cells harboring BRAF mutant assessed as viable cells at 5 uM after 24 hrs by Annexin V/7-AAD staining-based assay (reference value: 95.64%); assay type: functional; conditions: UACC-903, 24 h, read-out: Activity
[16] = system: UACC-903; experiment: Induction of apoptosis in human UACC-903 cells harboring BRAF mutant assessed as increase in dead cells at 50 uM after 24 hrs by Calcein-AM/ethidium bromide staining-based fluorescence assay (reference value: 3%); assay type: functional
[17] = system: UACC-903; experiment: Induction of apoptosis in human UACC-903 cells harboring BRAF mutant assessed as live cells level at 5 uM after 24 hrs by AAD dye containing caspase 3/7 activity assay (reference value: 90.06%); assay type: functional
[18] = system: PANC-1; experiment: Antiproliferative activity against human PANC1 cells after 48 hrs by MTT assay; assay type: functional, cell-based; conditions: PANC-1, 48 h; procedure, shortened: as §3
[19] = system: WM 266-4; experiment: Antiproliferative activity against human WM266.4 cells after 48 hrs by MTT assay; assay type: functional, cell-based; conditions: WM 266-4, 48 h; procedure, shortened: as §3
[20] = Antiproliferative activity against human 1205 Lu cells after 48 hrs by MTT assay; assay type: functional, cell-based; procedure, shortened: as §3
[21] = system: UACC-903; experiment: Induction of apoptosis in human UACC-903 cells harboring BRAF mutant assessed as apoptotic cells level at 5 uM after 24 hrs by AAD dye containing caspase 3/7 activity assay (reference value: 6.88%); assay type: functional
[22] = system: UACC-903; experiment: Antiproliferative activity against human UACC-903 cells harboring BRAF mutant after 48 hrs by MTT assay; assay type: functional, cell-based; conditions: UACC-903, 48 h; procedure, shortened: as §3
[23] = system: MDA-MB-231; experiment: Antiproliferative activity against ER/PR/HER2 deficient human MDA-MB-231 cells after 48 hrs by MTT assay; assay type: functional, cell-based; conditions: MDA-MB-231, 48 h; procedure, shortened: as §3
[24] = Antiproliferative activity against human A375M cells after 48 hrs by MTT assay; assay type: functional, cell-based; procedure, shortened: as §3
[25] = system: UACC-903; experiment: Induction of apoptosis in human UACC-903 cells harboring BRAF mutant assessed as necrotic cells at 25 uM after 24 hrs by Annexin V/7-AAD staining-based assay (reference value: 0.12%); assay type: functional
[26] = system: UACC-903; experiment: Induction of apoptosis in human UACC-903 cells harboring BRAF mutant assessed as live cells level at 25 uM after 24 hrs by AAD dye containing caspase 3/7 activity assay (reference value: 90.06%); assay type: functional
[27] = system: UACC-903; experiment: Induction of apoptosis in human UACC-903 cells harboring BRAF mutant assessed as necrotic cells at 5 uM after 24 hrs by Annexin V/7-AAD staining-based assay (reference value: 0.12%); assay type: functional
[28] = system: UACC-903; experiment: Induction of apoptosis in human UACC-903 cells harboring BRAF mutant assessed as decrease in Bcl-xL level at 5 to 25 uM after 24 hrs by Western blot analysis; assay type: functional, cell-based; procedure, shortened: as §1
[29] = system: MCF7; experiment: Antiproliferative activity against human MCF7 cells expressing ER/PR/HER2 after 48 hrs by MTT assay; assay type: functional, cell-based; conditions: MCF7, 48 h; procedure, shortened: as §3
[30] = system: UACC-903; experiment: Induction of apoptosis in human UACC-903 cells harboring BRAF mutant assessed as increase in dead cells at 25 uM after 24 hrs by Calcein-AM/ethidium bromide staining-based fluorescence assay (reference value: 3%); assay type: functional
[31] = system: UACC-903; experiment: Induction of apoptosis in human UACC-903 cells harboring BRAF mutant assessed as dead cells level at 25 uM after 24 hrs by AAD dye containing caspase 3/7 activity assay (reference value: 0.06%); assay type: functional

Question: Which results are given for `O=C1NC(=S)NC(=O)C1=C/C=C/c1cccs1`?
Answer: Activity [1]: Active; Activity [2]: 43.88%; viability at 25 µM [3]: 25.8%; viability at 48 h, 25 µM [4]: 60%; Activity [5]: Active; Activity [6]: 5.12%; selectivity ratio [7]: 3; Activity [8]: 38.14%; Activity [9]: Active; selectivity ratio [10]: 2; Activity [11]: Active; Activity [12]: 0.32%; viability at 25 µM [13]: 20 to 30%; IC50 [14]: 7.2 µM; viability at 5 µM [15]: 91.3%; Activity [16]: 85%; Activity [17]: 90.28%; IC50 [18]: 19.1 µM; IC50 [19]: 7.9 µM; IC50 [20]: 12.4 µM; Activity [21]: 5.46%; IC50 [22]: 8.1 µM; IC50 [23]: 7.6 µM; IC50 [24]: 10.6 µM; Activity [25]: 3.42%; Activity [26]: 17.4%; Activity [27]: 0.4%; Activity [28]: Active; IC50 [29]: 16.2 µM; Activity [30]: 70%; Activity [31]: 0.58%

Question: With `O=C1NC(=S)N(c2ccccc2)C(=O)/C1=C/C=C/c1cccs1` as the compound, how does the Activity [1] read?
Answer: Active

Question: What about the Activity [2] of the same compound?
Answer: 24.1%

Question: And the viability at 25 µM [3]?
Answer: 29.4%

Question: And the viability at 48 h, 25 µM [4]?
Answer: 60%

Question: And the Activity [5]?
Answer: Active

Question: What about the Activity [6] of the same compound?
Answer: 3.7%

Question: What about the selectivity ratio [7] of the same compound?
Answer: 3

Question: What about the Activity [8] of the same compound?
Answer: 50.06%

Question: What about the Activity [9] of the same compound?
Answer: Active

Question: What about the selectivity ratio [10] of the same compound?
Answer: 2

Question: And the Activity [11]?
Answer: Active

Question: And the Activity [12]?
Answer: 0.18%

Question: And the viability at 25 µM [13]?
Answer: 20 to 30%

Question: And the IC50 [14]?
Answer: 6.5 µM

Question: What about the viability at 5 µM [15] of the same compound?
Answer: 92.6%

Question: What about the Activity [16] of the same compound?
Answer: 45%

Question: And the Activity [17]?
Answer: 87.26%

Question: What about the IC50 [18] of the same compound?
Answer: 8.3 µM

Question: And the IC50 [19]?
Answer: 9.2 µM

Question: What about the IC50 [20] of the same compound?
Answer: 13.5 µM

Question: And the Activity [21]?
Answer: 9.68%

Question: What about the IC50 [22] of the same compound?
Answer: 7.6 µM

Question: What about the IC50 [23] of the same compound?
Answer: 8.3 µM

Question: And the IC50 [24]?
Answer: 14.8 µM

Question: And the Activity [25]?
Answer: 5.31%

Question: And the Activity [26]?
Answer: 25.7%

Question: And the Activity [27]?
Answer: 0.54%

Question: And the Activity [28]?
Answer: Active

Question: What about the IC50 [29] of the same compound?
Answer: 16.5 µM

Question: What about the Activity [30] of the same compound?
Answer: 15 - 25%

Question: And the Activity [31]?
Answer: 0.14%
